Experiments:
[1] = test system: Rattus norvegicus; assay: Gastric emptying of phenol red semisolid meal in rats at dose of 2.0 mg/kg, administered perorally.; type: functional; details: route oral
[2] = test system: Mus musculus; assay: Toxicity tested in mouse and expressed as number of dead mouse / number of mouse used after a dose of 1.0 g/kg perorally; + slight toxicity; type: organism-based; details: in vivo, po, 1000 mg/kg
In short: (§1)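 Male ddY mice (18–25 g), groups of 10, given test compound dissolved or suspended in 0.5% tragacanth solution at a single oral dose of 1.0 g/kg. Mortality observed over 7 days after dosing and scored as dead/used per group; + corresponds to 0–2/10 dead.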

[3] = test system: Mus musculus; assay: Toxicity tested in mouse and expressed as number of dead mouse / number of mouse used after a dose of 1.0 g/kg perorally; +++ potent toxicity; type: organism-based; details: in vivo, po, 1000 mg/kg; in short: as §1
[4] = test system: Mus musculus; assay: Toxicity tested in mouse and expressed as number of dead mouse / number of mouse used after a dose of 1.0 g/kg perorally; ++ moderate toxicity; type: organism-based; details: in vivo, po, 1000 mg/kg; in short: as §1
[5] = test system: Mus musculus; assay: Gastric emptying of phenol red semisolid meal in mouse at the dose of 0.5 mg/kg administered perorally.; type: functional; details: route oral
In short: (§2)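 Mice received oral test article in 0.5% tragacanth, four or five animals per dose. Emptying of a phenol red semisolid meal was expressed as percent enhancement over the mean of 0.5% tragacanth controls. Significance was tested by Duncan's multiple range test.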

[6] = test system: Mus musculus; assay: Gastric emptying of phenol red semisolid meal in mouse at the dose of 1.0 mg/kg administered perorally.; type: functional; details: route oral; in short: as §2
[7] = test system: Rattus norvegicus; assay: Gastric emptying of phenol red semisolid meal in rats at the dose of 0.5 mg/kg administered perorally.; type: functional; details: route oral
[8] = test system: Rattus norvegicus; assay: Gastric emptying of resin solid meal in rats at the dose of 2.0 mg/kg administered perorally.; type: functional; details: route oral
[9] = test system: Rattus norvegicus; assay: Gastric emptying of phenol red semisolid meal in rats at the dose of 0.2 mg/kg administered perorally.; type: functional; details: route oral

COc1cc(N)c(Cl)cc1C(=O)NCC1CN(C(C)c2ccc(F)cc2)CCO1 (centres undefined)
GE [1]: 13%

COc1cc(N)c(Cl)cc1C(=O)NCC1CN(Cc2ccc(F)cc2)CCO1 (centres undefined)
GE [1]: 38%

COc1cc(N)c(Cl)cc1C(=O)NCC1CN(Cc2ccccc2F)CCO1 (centres undefined)
GE [1]: 28%

COc1cc(N)c(Cl)cc1C(=O)NCC1CN(Cc2c(C)cc(C)cc2C)CCO1 (centres undefined)
GE [1]: 5%

CCOc1cc(N)c(Cl)cc1C(=O)NCC1C[N+](C)(Cc2ccccc2Cl)CCO1.[I-] (centres undefined)
GE [1]: 34%

COc1cc(N)c(Cl)cc1C(=O)NCC1CN(CCc2ccccc2)CCO1 (centres undefined)
GE [1]: 29%

CCOc1cc(N)c(Cl)cc1C(=O)NCC1CN(Cc2cccc(F)c2)CCO1 (centres undefined)
GE [1]: 54%

CCOc1cc(N)c(Cl)cc1C(=O)NCC1CN(Cc2ccc(C#N)cc2)CCO1 (centres undefined)
Acute toxicity [2]: slight toxicity
GE [1]: 46%

COc1cc(N)c(Cl)cc1C(=O)NCC1CN(Cc2ccccc2C#N)CCO1 (centres undefined)
Acute toxicity [2]: slight toxicity
GE [1]: 43%

CCOc1cc(N)c(Cl)cc1C(=O)NCC1CN(Cc2cc(F)cc(F)c2)CCO1 (centres undefined)
GE [1]: 52%

CCOc1cc(N)c(Cl)cc1C(=O)NCC1CN(Cc2ccccc2C#N)CCO1 (centres undefined)
GE [1]: 29%

CCOc1cc(N)c(Cl)cc1C(=O)NCC1CN(C(C)c2ccc(Cl)cc2)CCO1 (centres undefined)
GE [1]: 33%

CCOc1cc(N)c(Cl)cc1C(=O)NCC1CN(Cc2ccc(C(=O)O)cc2)CCO1 (centres undefined)
GE [1]: 13%

COc1cc(N)c(Cl)cc1C(=O)NCC1CN(Cc2ccc(N)cc2)CCO1 (centres undefined)
GE [1]: 17%

COc1cccc(CN2CCOC(CNC(=O)c3cc(Cl)c(N)cc3OC)C2)c1 (centres undefined)
GE [1]: 10%

COc1cc(N)c(Cl)cc1C(=O)NCC1CN(Cc2ccc(Cl)c(Cl)c2)CCO1 (centres undefined)
GE [1]: 16%

CCOc1cc(N)c(Cl)cc1C(=O)NCC1CN(Cc2ccccc2Cl)CCO1 (centres undefined)
Acute toxicity [2]: slight toxicity
GE [1]: 51%

COc1cc(N)c(Cl)cc1C(=O)NCC1CN(C(c2ccccc2)c2ccccc2)CCO1 (centres undefined)
GE [1]: 15%

CCOc1cc(NC=O)c(Cl)cc1C(=O)NCC1CN(Cc2ccc(F)cc2)CCO1 (centres undefined)
GE [1]: 33%

COc1cc(N)c(Cl)cc1C(=O)NCC1CN(Cc2c(F)c(F)c(F)c(F)c2F)CCO1 (centres undefined)
Acute toxicity [2]: slight toxicity
GE [1]: 39%

CCOc1cc(N)c(Cl)cc1C(=O)NCC1CN(Cc2ccc(Cl)cc2[N+](=O)[O-])CCO1 (centres undefined)
GE [1]: 47%

CCOc1cc(N)c(Cl)cc1C(=O)NCC1CN(Cc2cccc(C#N)c2)CCO1 (centres undefined)
GE [1]: 33%

CCOc1cc(N)c(Cl)cc1C(=O)NCC1CN(C(C)c2ccccc2)CCO1 (centres undefined)
Acute toxicity [3]: potent toxicity
GE [1]: 44%

CCOc1cc(N)c(Cl)cc1C(=O)NCC1CN(Cc2cccc(Cl)c2)CCO1 (centres undefined)
Acute toxicity [4]: moderate toxicity
GE [1]: 58%

COc1cc(N)c(Cl)cc1C(=O)NCC1CN(Cc2cccc(C#N)c2)CCO1 (centres undefined)
Acute toxicity [3]: potent toxicity
GE [1]: 42%

COc1cc(N)c(Cl)cc1C(=O)NCC1CN(C(C)c2ccccc2)CCO1 (centres undefined)
Acute toxicity [3]: potent toxicity
GE [1]: 42%

CCOc1cc(N)c(Cl)cc1C(=O)NCC1CN(Cc2ccccc2)CCO1 (centres undefined)
GE [5]: 35%
GE [6]: 23%
Acute toxicity [2]: Partially active
GE [7]: 34%
GE [1]: 54%
GE [8]: 58%

COc1cc(N)c(Cl)cc1C(=O)NCC1CN(Cc2ccccc2)CCO1 (centres undefined)
GE [5]: 41%
GE [6]: 59%
Acute toxicity [4]: Partially active
GE [7]: 18%
GE [1]: 39%
GE [8]: 16%

CCOc1cc(N)c(Cl)cc1C(=O)NCC1CN(CCCc2ccccc2)CCO1 (centres undefined)
GE [1]: 18%

COc1cc(N)c(Cl)cc1C(=O)NCC1CN(Cc2cccc(C(F)(F)F)c2)CCO1 (centres undefined)
Acute toxicity [4]: moderate toxicity
GE [1]: 43%

COc1cc(N)c(Cl)cc1C(=O)NCC1CN(Cc2ccc(C(F)(F)F)cc2)CCO1 (centres undefined)
GE [1]: 23%

CCOc1cc(N)c(Cl)cc1C(=O)NCC1CN(Cc2ccc(C(=O)OC)cc2)CCO1 (centres undefined)
GE [1]: 52%

CCOc1cc(N)c(Cl)cc1C(=O)NCC1CN(Cc2c(F)c(F)c(F)c(F)c2F)CCO1 (centres undefined)
GE [1]: 23%

CCOc1cc(NC(C)=O)c(Cl)cc1C(=O)NCC1CN(Cc2ccc(F)cc2)CCO1 (centres undefined)
GE [5]: 75%
GE [6]: 82%
GE [9]: 33%
GE [7]: 22%
GE [1]: 74%
GE [8]: 0%

CCOc1cc(N)c(Cl)cc1C(=O)NCC1C[N+]([O-])(Cc2ccccc2Cl)CCO1 (centres undefined)
GE [1]: 52%

COc1cc(N)c(Cl)cc1C(=O)NCC1CN(Cc2ccc(C#N)cc2)CCO1 (centres undefined)
GE [5]: 15%
GE [6]: 44%
Acute toxicity [2]: slight toxicity
GE [9]: 0%
GE [7]: 21%
GE [1]: 49%
GE [8]: 36%

COc1cc(N)c(Cl)cc1C(=O)NCC1CN(Cc2ccc([N+](=O)[O-])cc2)CCO1 (centres undefined)
GE [1]: 22%

COc1cc(N)c(Cl)cc1C(=O)NCC1CN(Cc2cccc(F)c2)CCO1 (centres undefined)
GE [1]: 30%

CCOc1cc(N)c(Cl)cc1C(=O)NCC1CN(Cc2ccc(F)cc2F)CCO1 (centres undefined)
GE [5]: 83%
GE [6]: 89%
GE [9]: 0%
GE [7]: 42%
GE [1]: 76%
GE [8]: 76%

CCOc1cc(N)c(Cl)cc1C(=O)NCC1CN(Cc2ccc(F)c(F)c2)CCO1 (centres undefined)
GE [1]: 46%

COc1cc(N)c(Cl)cc1C(=O)NCC1CN(Cc2ccc(C(=O)O)cc2)CCO1 (centres undefined)
GE [1]: 18%

CCOc1cc(N)c(Cl)cc1C(=O)NCC1CN(Cc2cccc(C(F)(F)F)c2)CCO1 (centres undefined)
GE [5]: 4%
GE [6]: 21%
Acute toxicity [2]: slight toxicity
GE [9]: 32%
GE [7]: 37%
GE [1]: 58%
GE [8]: 22%

COc1ccc(CN2CCOC(CNC(=O)c3cc(Cl)c(N)cc3OC)C2)cc1 (centres undefined)
GE [1]: 10%

COc1cc(N)c(Cl)cc1C(=O)NCC1CN(Cc2ccc(Br)cc2)CCO1 (centres undefined)
GE [1]: 15%

CCOc1cc(N)c(Cl)cc1C(=O)NCC1CN(Cc2ccc(Cl)cc2)CCO1 (centres undefined)
GE [5]: 0%
GE [6]: 21%
Acute toxicity [2]: slight toxicity
GE [9]: 37%
GE [7]: 50%
GE [1]: 63%
GE [8]: 65%

CCOc1cc(N)c(Cl)cc1C(=O)NCC1CN(Cc2ccccc2F)CCO1 (centres undefined)
GE [1]: 60%

CCOc1cc(N)c(Cl)cc1C(=O)NCC1CN(CCCCc2ccccc2)CCO1 (centres undefined)
GE [1]: 47%

COc1cc(N)c(Cl)cc1C(=O)NCC1CN(Cc2ccc(Cl)cc2)CCO1 (centres undefined)
Acute toxicity [4]: moderate toxicity
GE [1]: 36%

COc1cc(N)c(Cl)cc1C(=O)NCC1CN(Cc2ccc(C)cc2)CCO1 (centres undefined)
GE [1]: 11%

CCOc1cc(N)c(Cl)cc1C(=O)NCC1CN(Cc2ccc(F)cc2)CCO1 (centres undefined) [MOSAPRIDE]
GE [5]: 44%
GE [6]: 37%
Acute toxicity [4]: Partially active
GE [9]: 44%
GE [7]: 46%
GE [1]: 61%
GE [8]: 79%
